Experimental data from different studies.
Each line is one published result; the experiments were not run side by side.
Effect on: metabolic stability
Species: human
Sample: liver microsomes

Cn1cc(-c2nc(N3CCC(c4ccccn4)C3)c3ccccc3n2)cn1 (centres unmarked) — microsomal CLint: 118 µL/min/mg
CCn1nccc1Nc1ccnc2ccc(-c3ccc(S(=O)(=O)N4CCOCC4)cc3)cc12 — microsomal CLint: 134 µL/min/mg
COc1cc2[nH]c(C)c(-c3cccc(CO)c3)c(=O)c2cc1Cl — microsomal CLint (1 µM): < 7 µL/min/mg
Cc1cc(Nc2ccc(C(F)(F)F)cc2)n2nc(C(C)(F)F)nc2n1 — microsomal CLint (1 µM, pH 7.4): < 6 µL/min/mg
COc1ccc(CNc2c(CO)cnc3c(C4CC4)cc(C#N)cc23)cc1Cl — microsomal CLint: 80 µL/min/mg
COc1ccc(-c2c(C)[nH]c3cc(OC)c(Cl)cc3c2=O)cc1 — microsomal CLint (1 µM): < 7 µL/min/mg
Cc1cc(Nc2ccc(C(F)(F)F)cc2)n2nc(C(F)(F)F)nc2n1 — microsomal CLint (1 µM, pH 7.4): < 6 µL/min/mg
CCOCCOc1ccnc2ccc(-c3ccc(S(=O)(=O)N4CCOCC4)cc3)cc12 — microsomal CLint: > 300 µL/min/mg
COc1cc2[nH]c(C)c(-c3ccc(COc4ccccc4)cc3)c(=O)c2cc1Cl — microsomal CLint (1 µM): 22 µL/min/mg
O=C(O)C1CCN(c2nc(-c3ccccn3)nc3ccccc23)C1 (centres unmarked) — microsomal CLint: 9 µL/min/mg
Cc1nnc(Nc2ccnc3ccc(-c4ccc(S(=O)(=O)N5CCOCC5)cc4)cc23)nc1C — microsomal CLint: 114 µL/min/mg
COc1cc2[nH]c(C)c(-c3ccc(F)cc3)c(=O)c2cc1Cl — microsomal CLint (1 µM): 31 µL/min/mg
O=S(=O)(c1ccc(-c2ccc3nccc(Nc4ncc(Cl)cn4)c3c2)cc1)N1CCOCC1 — microsomal CLint: 113 µL/min/mg
Fc1ccc(N(CC2CC2)c2c(-c3ccccn3)nc3ccccn23)cc1 — microsomal CLint (3 µM, pH 7.4): 110 µL/min/mg
Fc1ccccc1-c1nc(N2CCC(c3ccccn3)C2)c2ccccc2n1 (centres unmarked) — microsomal CLint: 186 µL/min/mg
COc1cccnc1-c1nc2ccccn2c1Nc1ccc(F)cc1 — microsomal CLint (3 µM, pH 7.4): 19 µL/min/mg
CS(=O)(=O)c1ccc(-c2cnc(N)c(-c3ccc(C(F)(F)F)nc3)c2)cc1 — microsomal CLint (1 µM): < 11.6 µL/min/mg
O=S(=O)(c1ccc(-c2ccc3nccc(Nc4cncs4)c3c2)cc1)N1CCOCC1 — microsomal CLint: 29.5 µL/min/mg
C[C@H](C(=O)NC1Cc2ccccc2C1)c1ccccc1 — microsomal CLint (1 µM, 1 h): 15 µL/min/mg
O=C(Nc1ccc2c(c1)B(O)OC2)Nc1ccc(F)c(C(F)(F)F)c1 — microsomal CLint: 13 µL/min/mg
c1ccc(-c2nc3n(c2-c2ccncc2)CCC3)nc1 — microsomal CLint (3 µM, pH 7.4): 26 µL/min/mg
CCOC(=O)c1c(-c2cc(F)cc(OC)c2)[nH]c2cc(OC)c(F)cc2c1=O — microsomal CLint (19.8 µM, pH 7.4): 50 µL/min/mg
Cc1cc(Nc2ccc(S(F)(F)(F)(F)F)cc2)n2ccnc2n1 — microsomal CLint: 7.1 µL/min/mg
COc1cc2[nH]c(C)c(-c3ccc(C(C)C)cc3)c(=O)c2cc1Cl — microsomal CLint (1 µM): 34 µL/min/mg
CCC(F)(F)c1nc2nc(C)cc(Nc3ccc(C(F)(F)F)cc3)n2n1 — microsomal CLint (1 µM, pH 7.4): < 6 µL/min/mg
CCOC(=O)c1c(-c2cccc(Cl)c2)[nH]c2cc(OC)c(F)cc2c1=O — microsomal CLint (19.8 µM, pH 7.4): < 4 µL/min/mg
Cn1ccnc1CNc1nc(-c2ccccn2)nc2ccccc12 — microsomal CLint: 24 µL/min/mg
Fc1ccc(Nc2c(-c3cc(Cl)ccn3)nc3ccccn23)cc1 — microsomal CLint (3 µM, pH 7.4): 160 µL/min/mg
C[C@H](C(=O)N[C@@H]1COc2ccccc2[C@H]1S(C)(=O)=O)c1ccc(F)cc1 — microsomal CLint (1 µM): 2 µL/min/mg
CC(C)(C)[Si](C)(C)OCCCN(c1ccc(F)cc1)c1c(-c2ccccn2)nc2ccccn12 — microsomal CLint (3 µM, pH 7.4): > 300 µL/min/mg
Cc1cnc(Nc2ccnc3ccc(-c4ccc(S(=O)(=O)N5CCOCC5)cc4)cc23)s1 — microsomal CLint: 76.3 µL/min/mg
Fc1ccc(Nc2c(Cn3cccn3)nc3ccccn23)cc1 — microsomal CLint (3 µM, pH 7.4): 45 µL/min/mg
COc1cc2[nH]c(C)c(-c3ccc(C(F)(F)F)cc3)c(=O)c2cc1Cl — microsomal CLint (1 µM): < 7 µL/min/mg
CCN(CC)CCNC(=O)c1c(C)[nH]c(/C=C2\C(=O)Nc3ccc(F)cc32)c1C — microsomal CLint (1 µM, pH 7.4): 19 µL/min/mg
Fc1cccc(F)c1-c1nc(N2CCC(c3ccccn3)C2)c2ccccc2n1 (centres unmarked) — microsomal CLint: 114 µL/min/mg
COc1cc2[nH]c(C)c(-c3ccc(C)cc3)c(=O)c2cc1Cl — microsomal CLint (1 µM): 21 µL/min/mg
Cc1cccnc1CNc1nc(-c2ccccn2)nc2ccccc12 — microsomal CLint: 64 µL/min/mg
c1ccc(-c2nc3n(c2-c2cccnc2)CCC3)nc1 — microsomal CLint (3 µM, pH 7.4): 24 µL/min/mg
O=C(Nc1ccnc(C(F)(F)F)c1)Nc1cccc2c1OC(F)(F)O2 — microsomal CLint: 14 µL/min/mg
COc1ccc(Nc2ccnc3ccc(-c4ccc(S(=O)(=O)N5CCOCC5)cc4)cc23)cc1Cl — microsomal CLint: 102 µL/min/mg
Fc1ccc(Nc2c(-c3ccccn3)nc3ccccn23)c(F)c1 — microsomal CLint (3 µM, pH 7.4): 96 µL/min/mg
C[C@H](N)c1cc(Cl)ccc1Cn1c(=S)[nH]c(=O)c2[nH]ccc21 — microsomal CLint: < 3 µL/min/mg
O=C(N[C@H](Cc1ccccc1)C(=O)Nc1ccccc1N1CCS(=O)(=O)CC1)c1ccccc1F — microsomal CLint (2 µM, 40 min, pH 7.4): 1110 µL/min/mg
CCn1cnc2c(N3CCC(c4ccccn4)C3)nc(-c3ccccn3)nc21 (centres unmarked) — microsomal CLint: 42 µL/min/mg
COc1cc2[nH]c(C)c(-c3c(C)noc3C)c(=O)c2cc1Cl — microsomal CLint (1 µM): < 7 µL/min/mg
CCn1ncc2c(N3CCC(c4ccccn4)C3)nc(-c3ccccn3)nc21 (centres unmarked) — microsomal CLint: < 1 µL/min/mg
O=S(=O)(c1ccc(-c2ccc3nccc(Nc4cccnc4)c3c2)cc1)N1CCOCC1 — microsomal CLint: 86.3 µL/min/mg
